The species entered for test [1] is Rattus norvegicus. The experiment in a line: Agonist activity at AMPA receptor in rat purkinje neurons assessed as potentiation of kainate-induced transmembrane current at 30 uM by patch-clamp technique relative to kainate. It is filed as functional. Put shortly: (§1)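 Whole-cell patch-clamp on Purkinje neurons freshly dissociated from cerebellum of 14-18 day old rats. Slices were incubated 1 h in saline, then treated with Pronase and collagenase at 34 °C under O2 and triturated. Extracellular saline was HEPES-buffered, pH 7.32, with KCl/EGTA/ATP pipette solution. Agonist (kainate or glutamate) was applied with or without compound by fast perfusion. Potentiation was taken relative to the agonist-alone current.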
(In general: In patch-clamp work, channel activity is measured electrically.)

For test [2], the species on record is Rattus norvegicus. Nature of the test: Agonist activity at AMPA receptor in rat purkinje neurons assessed as potentiation of 1000 uM kainate-induced transmembrane current at 30 uM by patch-clamp technique relative to kainate. In kind it is functional. Put shortly:
as §1

The species named for test [3] is Rattus norvegicus. Nature of the test: Agonist activity at AMPA receptor in rat purkinje neurons assessed as potentiation of 500 uM glutamate-induced transmembrane current at 30 uM relative to glutamate. In kind it is functional. A digest of the protocol:
as §1

Test [4] is filed under the species Rattus norvegicus. The experiment in a line: Agonist activity at AMPA receptor in rat purkinje neurons assessed as potentiation of 4000 uM kainate-induced transmembrane current at 30 uM by patch-clamp technique relative to kainate. In kind it is functional. A digest of the protocol:
as §1

For test [5], the species on record is Rattus norvegicus. Nature of the test: Agonist activity at AMPA receptor in rat purkinje neurons assessed as potentiation of glutamate-induced transmembrane current at 30 uM by patch-clamp technique relative to kainate. In kind it is functional. Put shortly:
as §1

The species entered for test [6] is Rattus norvegicus. The experiment in a line: Agonist activity at AMPA receptor in rat purkinje neurons assessed as potentiation of 500 uM kainate-induced transmembrane current at 50 uM relative to kainate. It is filed as functional. Put shortly:
as §1

The target of test [7] is T1, Glutamate NMDA receptor (Rattus norvegicus) (UniProt P35439+Q00959+Q00960+Q00961+Q62645+Q8VHN2+Q9R1M7). Nature of the test: Antagonist activity at NMDA receptor in rat cerebral cortex neurons assessed as 50 uM NMDA-induced current at 2 uM relative to control. It is filed as functional, tissue-based. Also on record: scale not given: the % may be the effect or the level left. Put shortly:
(§2)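 Whole-cell currents were evoked by NMDA (50, 100, 5000 or 10000 µM) in a heterogeneous primary culture of rat cerebral cortex neurons. Compound was tested at 0.5-30 µM. Current amplitude was expressed as percent of the NMDA-alone control.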

The target of test [8] is T1, Glutamate NMDA receptor (Rattus norvegicus). Nature of the test: Antagonist activity at NMDA receptor in rat cerebral cortex neurons assessed as 100 uM NMDA-induced current at 2 uM relative to control. It is filed as functional, tissue-based. Also on record: scale not given: the % may be the effect or the level left. A digest of the protocol:
as §2

The target is the same in test [9]. The experiment in a line: Antagonist activity at NMDA receptor in rat cerebral cortex neurons assessed as 50 uM NMDA-induced current at 0.5 uM relative to control. In kind it is functional, tissue-based. Also on record: scale not given: the % may be the effect or the level left. A digest of the protocol: as §2
Test [10] shares this target. The experiment in a line: Antagonist activity at NMDA receptor in rat cerebral cortex neurons assessed as 10000 uM NMDA-induced current at 0.5 uM relative to control. In kind it is functional, tissue-based. More on the design: scale not given: the % may be the effect or the level left. Put shortly:
as §2

For test [11] the target is unchanged. Nature of the test: Antagonist activity at NMDA receptor in rat cerebral cortex neurons assessed as 100 uM NMDA-induced current at 1 uM relative to control. It is filed as functional, tissue-based. More on the design: scale not given: the % may be the effect or the level left. Put shortly: as §2
For test [12] the target is unchanged. Nature of the test: Antagonist activity at NMDA receptor in rat cerebral cortex neurons assessed as 5000 uM NMDA-induced current at 30 uM relative to control. It is filed as functional, tissue-based. More on the design: scale not given: the % may be the effect or the level left. Put shortly: as §2
Test [13] has the same target. The experiment in a line: Antagonist activity at NMDA receptor in rat cerebral cortex neurons assessed as 5000 uM NMDA-induced current at 2 uM relative to control. It is filed as functional, tissue-based. More on the design: scale not given: the % may be the effect or the level left. A digest of the protocol:
as §2

For test [14] the target is unchanged. Nature of the test: Antagonist activity at NMDA receptor in rat cerebral cortex neurons assessed as 50 uM NMDA-induced current at 30 uM relative to control. It is filed as functional, tissue-based. Also on record: scale not given: the % may be the effect or the level left. A digest of the protocol: as §2
For test [15] the target is unchanged. Nature of the test: Antagonist activity at NMDA receptor in rat cerebral cortex neurons assessed as 50 uM NMDA-induced current at 10 uM relative to control. In kind it is functional, tissue-based. Also on record: scale not given: the % may be the effect or the level left. Put shortly:
as §2

The target is the same in test [16]. The experiment in a line: Antagonist activity at NMDA receptor in rat cerebral cortex neurons assessed as 100 uM NMDA-induced current at 10 uM relative to control. It is filed as functional, tissue-based. More on the design: scale not given: the % may be the effect or the level left. A digest of the protocol:
as §2

Test [17] shares this target. Nature of the test: Antagonist activity at NMDA receptor in rat cerebral cortex neurons assessed as 5000 uM NMDA-induced current at 5 uM relative to control. In kind it is functional, tissue-based. More on the design: scale not given: the % may be the effect or the level left. A digest of the protocol:
as §2

The target is the same in test [18]. Nature of the test: Antagonist activity at NMDA receptor in rat cerebral cortex neurons assessed as 10000 uM NMDA-induced current at 10 uM relative to control. Also on record: scale not given: the % may be the effect or the level left. In kind it is functional, tissue-based. A digest of the protocol:
as §2

Test [19] shares this target. Nature of the test: Antagonist activity at NMDA receptor in rat cerebral cortex neurons assessed as 5000 uM NMDA-induced current at 1 uM relative to control. It is filed as functional, tissue-based. Also on record: scale not given: the % may be the effect or the level left. A digest of the protocol: as §2
For test [20] the target is unchanged. The experiment in a line: Antagonist activity at NMDA receptor in rat cerebral cortex neurons assessed as 5000 uM NMDA-induced current at 0.5 uM relative to control. It is filed as functional, tissue-based. Also on record: scale not given: the % may be the effect or the level left. A digest of the protocol: as §2
The species named for test [21] is Rattus norvegicus. The experiment in a line: Agonist activity at AMPA receptor in rat purkinje neurons assessed as increase in potentiation of kainate-induced transmembrane current at 30 uM by patch-clamp technique relative to S-ethyl-N-allyl-N',N'-dibenzylisothiourea hydroiodide. It is filed as functional.
Test [22] has as its target T1, Glutamate NMDA receptor (Rattus norvegicus). Nature of the test: Antagonist activity at NMDA receptor in rat cerebral cortex neurons assessed as 100 uM NMDA-induced current at 30 uM relative to control. It is filed as functional, tissue-based. Also on record: scale not given: the % may be the effect or the level left. Put shortly:
as §2

The target is the same in test [23]. Nature of the test: Antagonist activity at NMDA receptor in rat cerebral cortex neurons assessed as 50 uM NMDA-induced current at 5 uM relative to control. In kind it is functional, tissue-based. More on the design: scale not given: the % may be the effect or the level left. Put shortly:
as §2

Test [24] shares this target. Nature of the test: Antagonist activity at NMDA receptor in rat cerebral cortex neurons assessed as 10000 uM NMDA-induced current at 2 uM relative to control. In kind it is functional, tissue-based. More on the design: scale not given: the % may be the effect or the level left. Put shortly:
as §2

The target is the same in test [25]. Nature of the test: Antagonist activity at NMDA receptor in rat cerebral cortex neurons assessed as 10000 uM NMDA-induced current at 5 uM relative to control. Also on record: scale not given: the % may be the effect or the level left. It is filed as functional, tissue-based. Put shortly:
as §2

The target is the same in test [26]. The experiment in a line: Antagonist activity at NMDA receptor in rat cerebral cortex neurons assessed as 10000 uM NMDA-induced current at 1 uM relative to control. It is filed as functional, tissue-based. Also on record: scale not given: the % may be the effect or the level left. A digest of the protocol:
as §2

The target is the same in test [27]. Nature of the test: Antagonist activity at NMDA receptor in rat cerebral cortex neurons assessed as 50 uM NMDA-induced current at 1 uM relative to control. It is filed as functional. More on the design: scale not given: the % may be the effect or the level left. A digest of the protocol:
as §2

For test [28] the target is unchanged. Nature of the test: Antagonist activity at NMDA receptor in rat cerebral cortex neurons assessed as 5000 uM NMDA-induced current at 10 uM relative to control. Also on record: scale not given: the % may be the effect or the level left. It is filed as functional, tissue-based. Put shortly:
as §2

For test [29] the target is unchanged. The experiment in a line: Antagonist activity at NMDA receptor in rat cerebral cortex neurons assessed as 10000 uM NMDA-induced current at 30 uM relative to control. It is filed as functional, tissue-based. Also on record: scale not given: the % may be the effect or the level left. Put shortly:
as §2

Test [30] shares this target. Nature of the test: Antagonist activity at NMDA receptor in rat cerebral cortex neurons assessed as 100 uM NMDA-induced current at 0.5 uM relative to control. More on the design: scale not given: the % may be the effect or the level left. In kind it is functional, tissue-based. Put shortly: as §2
The target is the same in test [31]. The experiment in a line: Antagonist activity at NMDA receptor in rat cerebral cortex neurons assessed as 100 uM NMDA-induced current at 5 uM relative to control. It is filed as functional, tissue-based. Also on record: scale not given: the % may be the effect or the level left. A digest of the protocol:
as §2

The source made the active and inactive calls. No cut-off for these calls is given here.

As to `NS(=O)(=O)c1cc2c(cc1Cl)NC(C1CC3C=CC1C3)NS2(=O)=O` (configuration not stated), the result in the test filed under Rattus norvegicus [1], in the test listed under Rattus norvegicus [5] and in the test filed under Rattus norvegicus [6] was Active. Moreover, the Activity in the test listed under Rattus norvegicus [2] was determined as 150%; in the test filed under Rattus norvegicus [4], 60%. The fold change (FC) in the test listed under Rattus norvegicus [3] is 7.
In the case of `C=CC/N=C(\SCC)N(Cc1ccccc1)Cc1ccccc1`, the Activity is 48% in [7]; 55% in [8]; 98% in test [9]; 45% in test [10]; 48% in [11]; 4% in test [12]. Moreover, the Activity came out at 290% in the test filed under Rattus norvegicus [2]; 36% in test [13]; 11% in test [14]; 31% in [15]; 23% in test [16]; 20% in [17]. For the same molecule, the Activity in the test filed under Rattus norvegicus [4] was determined as 132%; in test [18], 10%; in test [19], 35%; in [20], 59%; in the test filed under Rattus norvegicus [21] it was 5%; in test [22], 8%. Further, the Activity in [23] was 34%; in test [24], 26%; in test [25], 16%; in test [26], 35%; in test [27], 68%; in test [28] it was 14%. Further, the Activity came out at 3% in [29], 99% in test [30] and 35% in test [31]. Further, the outcome in the test listed under Rattus norvegicus [1], in the test filed under Rattus norvegicus [5] and in the test listed under Rattus norvegicus [6] was Active. Moreover, the fold change (FC) in the test listed under Rattus norvegicus [3] was 26.9.
